Blank lines part the entries; values can stand above or below the molecule they belong to.
Experiments:
[1] = (§1) Drug level in phosphate buffer treated with (Z)-1-(4-cyano-5-(4-(methylamino)benzoyloxy)-2-nitrophenoxy)-3,3-dimethyltriaz-1-ene 2-oxide at 1 uM at pH 7.4 at 37 degC after 30 secs by LC-MS analysis in presence of GSH; type: physicochemical; settings: pH 7.4, 0.5 min
[2] = target: T1, Glutathione S-transferase A1 (Homo sapiens, UniProt P08263); assay: as §1, with “buffer assessed as GSTA1 (unknown origin)-mediated compound formation from nitric oxide retained pathway” for “buffer”, “mins” for “secs”, “LC-MS/MS” for “LC-MS”; type: ADME; settings: pH 7.4, 0.5 h
T1 sequence (P08263 whole entry): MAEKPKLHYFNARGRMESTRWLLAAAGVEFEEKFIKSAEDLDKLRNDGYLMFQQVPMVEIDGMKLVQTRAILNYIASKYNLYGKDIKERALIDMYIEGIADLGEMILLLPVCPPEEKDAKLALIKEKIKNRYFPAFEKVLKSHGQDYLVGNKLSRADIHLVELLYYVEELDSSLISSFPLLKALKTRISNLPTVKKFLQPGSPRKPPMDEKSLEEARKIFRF
Summary of the method: (§2)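 Products analysed by LC–MS. The ratio is the NO-release-pathway product over the NO-retained-pathway phenolic product.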

[3] = (§3) Drug level in phosphate buffer treated with (Z)-1-(2-cyano-5-(4-(methylamino)benzoyloxy)-4-nitrophenoxy)-3,3-dimethyltriaz-1-ene 2-oxide at 1 uM at pH 7.4 at 37 degC after 30 secs by LC-MS analysis in presence of GSH; type: physicochemical; settings: pH 7.4, 0.5 min
[4] = target: T1, Glutathione S-transferase A1; assay: as §3, with “buffer assessed as GSTA1 (unknown origin)-mediated compound formation from nitric oxide retained pathway” for “buffer”, “mins” for “secs”, “LC-MS/MS” for “LC-MS”; type: ADME; settings: pH 7.4, 0.5 h; summary of the method: as §2
[5] = Drug level in phosphate buffer treated with (Z)-3,3-dimethyl-1-(5-(4-(methylamino)benzoyloxy)-2,4-dinitrophenoxy)triaz-1-ene 2-oxide at 1 uM at pH 7.4 at 25 degC by HPLC trapping method; type: physicochemical; settings: pH 7.4, 1 µM
[6] = Drug level in phosphate buffer treated with (Z)-3,3-dimethyl-1-(5-(4-(methylamino)benzoyloxy)-2,4-dinitrophenoxy)triaz-1-ene 2-oxide at 1 uM at pH 7.4 at 37 degC after 1 to 30 mins by LC/MS-MS analysis; type: physicochemical; settings: pH 7.4, 1 µM
[7] = Drug level in phosphate buffer treated with (Z)-3,3-dimethyl-1-(5-(4-(methylamino)benzoyloxy)-2,4-dinitrophenoxy)triaz-1-ene 2-oxide at 1 uM at pH 7.4 at 37 degC by HPLC trapping method in presence of GSH; type: physicochemical; settings: pH 7.4, 1 µM
[8] = target: T2, Glutathione S-transferase P (Homo sapiens, UniProt P09211); assay: Drug level in phosphate buffer assessed as GSTP1 (unknown origin)-mediated compound formation treated with (Z)-1-(4-cyano-5-(4-(methylamino)benzoyloxy)-2-nitrophenoxy)-3,3-dimethyltriaz-1-ene 2-oxide at 1 uM at pH 7.4 at 37 degC after 1 to 30 mins by LC-MS/MS analysis in presence of GSH; type: ADME; settings: pH 7.4, 1 µM
Summary of the method: (§4)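 Test compound at 1 µM reacted with 4 mM GSH containing 4 nM GSTP1 in 0.1 M phosphate, pH 7.4, at 37 °C. Products identified by LC–MS traces taken at 60 s and 30 min.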

[9] = target: T2, Glutathione S-transferase P; assay: Drug level in phosphate buffer assessed as GSTP1 (unknown origin)-mediated compound formation treated with (Z)-1-(2-cyano-5-(4-(methylamino)benzoyloxy)-4-nitrophenoxy)-3,3-dimethyltriaz-1-ene 2-oxide at 1 uM at pH 7.4 at 37 degC after 5 to 30 mins by LC-MS/MS analysis in presence of GSH; type: ADME; settings: pH 7.4, 1 µM; summary of the method: as §4
[10] = Drug level in phosphate buffer treated with (Z)-3,3-dimethyl-1-(5-(4-(methylamino)benzoyloxy)-2,4-dinitrophenoxy)triaz-1-ene 2-oxide at 1 uM at pH 7.4 at 37 degC by HPLC trapping method; type: physicochemical; settings: pH 7.4, 1 µM
[11] = target: T1, Glutathione S-transferase A1; assay: Drug level in phosphate buffer assessed as GSTA1 (unknown origin)-mediated compound formation from nitric oxide retained pathway treated with (Z)-3,3-dimethyl-1-(5-(4-(methylamino)benzoyloxy)-2,4-dinitrophenoxy)triaz-1-ene 2-oxide at 1 uM at pH 7.4 at 37 degC after 30 mins by LC-MS/MS analysis in presence of GSH; type: ADME; settings: pH 7.4, 0.5 h; summary of the method: as §2

T2 sequence (P09211 whole entry): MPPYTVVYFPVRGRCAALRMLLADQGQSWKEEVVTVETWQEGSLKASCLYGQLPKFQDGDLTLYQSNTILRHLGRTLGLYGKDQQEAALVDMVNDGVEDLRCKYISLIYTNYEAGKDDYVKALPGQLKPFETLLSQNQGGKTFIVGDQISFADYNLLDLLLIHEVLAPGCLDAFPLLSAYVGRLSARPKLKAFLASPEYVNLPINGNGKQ

Drug metabolism [1]: metabolite_detected | Drug metabolism [2]: metabolite_detected
SMILES: CN(C)/[N+]([O-])=N/Oc1cc(O)c(C#N)cc1[N+](=O)[O-]

Drug metabolism [3]: metabolite_detected | Drug metabolism [4]: metabolite_detected
SMILES: CN(C)/[N+]([O-])=N/Oc1cc(O)c([N+](=O)[O-])cc1C#N

Drug metabolism [5]: metabolite_detected | Drug metabolism [3]: metabolite_detected | Drug metabolism [6]: metabolite_detected
SMILES: CNc1ccc(C(=O)O)cc1

Drug metabolism [7]: metabolite_detected | Drug metabolism [6]: metabolite_detected
SMILES: CNc1ccc(C(=O)Oc2cc(SC[C@H](NC(=O)CC[C@H](N)C(=O)O)C(=O)NCC(=O)O)c([N+](=O)[O-])cc2[N+](=O)[O-])cc1

Drug metabolism [8]: metabolite_detected
SMILES: CNc1ccc(C(=O)Oc2cc(SC[C@H](NC(=O)CC[C@H](N)C(=O)O)C(=O)NCC(=O)O)c([N+](=O)[O-])cc2C#N)cc1

Drug metabolism [3]: metabolite_detected | Drug metabolism [9]: metabolite_detected
SMILES: CN(C)/[N+]([O-])=N/Oc1cc(SC[C@H](NC(=O)CC[C@H](N)C(=O)O)C(=O)NCC(=O)O)c([N+](=O)[O-])cc1C#N

Drug metabolism [10]: metabolite_detected | Drug metabolism [7]: metabolite_detected | Drug metabolism [6]: metabolite_detected | Drug metabolism [11]: metabolite_detected
SMILES: CN(C)/[N+]([O-])=N\Oc1cc(O)c([N+](=O)[O-])cc1[N+](=O)[O-]

Source: ChEMBL document CHEMBL3593239, “PABA/NO lead optimization: Improved targeting of cytotoxicity to glutathione S-transferase P1-overexpressing cancer cells” (Bioorg Med Chem, 2015)
